The list is not random: actives were taken first. Their share in the collection is about 3.7%.
UPR XBP1 act: activators of adaptive XBP1 UPR arm, primary screen, cell-based, CHO-XBP1 luciferase reporter, luminescence, uHTS; IRE1-XBP1 UPR activation; percent of tunicamycin response, DMSO as zero; activation, % at 20 µM; AID 463104, 2010; 330,000 tested, 0.33% active;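 active means versus positive control, 20 µM dose yields 30% or more activation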;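 further: 100% = tunicamycin at 10 µg/mL and 0% = DMSO only wells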
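Signal: luciferase luminescence; Assay system: CHO-XBP1 luciferase reporter cells; Amount: one thousand reporter cells per well; Dosing: 20 µM single concentration, DMSO 1%; Benchmarks: high control tunicamycin 10 µg/mL final, low control DMSO vehicle only; Schedule: 6 h compound exposure at 37 °C, 5% CO2; Evaluation: percent activation relative to tunicamycin reference.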
Mdm2 ligase inh: MDM2-luciferase reporter signal enhancers, primary screen, MDM2 E3 ligase inhibitor project, cell-based, luminescence, 1536-well; E3 ubiquitin-protein ligase Mdm2 (Homo sapiens), Q00987; cell-based MDM2 ubiquitination luciferase reporter, 2 h; 0 = plate control, 100 = twice control, blank-subtracted; signal enhancement, % at 5 µM; 210,000 tested, 0.11% active; AID 1230, 2008;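 active means signal enhancement of 30% or more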;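 further: luminescence tracks abundance of the self-degrading MDM2-luciferase fusion protein; higher signal means inhibition of MDM2 E3 ligase activity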
Target sequence (Q00987 whole entry, looked up, the tested form may be a part): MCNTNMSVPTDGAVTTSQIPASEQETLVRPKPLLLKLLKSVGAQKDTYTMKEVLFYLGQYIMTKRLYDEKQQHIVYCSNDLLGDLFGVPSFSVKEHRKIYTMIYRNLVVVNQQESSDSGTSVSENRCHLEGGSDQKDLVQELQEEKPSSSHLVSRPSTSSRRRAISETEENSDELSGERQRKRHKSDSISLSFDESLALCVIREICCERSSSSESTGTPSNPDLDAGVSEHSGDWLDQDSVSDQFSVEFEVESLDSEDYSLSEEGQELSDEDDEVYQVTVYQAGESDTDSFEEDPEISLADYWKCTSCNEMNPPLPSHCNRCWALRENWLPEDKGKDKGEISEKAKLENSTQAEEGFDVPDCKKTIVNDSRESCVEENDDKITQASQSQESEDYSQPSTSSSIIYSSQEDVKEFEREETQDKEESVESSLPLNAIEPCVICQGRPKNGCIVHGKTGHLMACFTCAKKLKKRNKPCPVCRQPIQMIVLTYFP
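Test system: stable mammalian line carrying autodegrading MDM2–luciferase fusion reporter; quantity: 2000 cells in each well; times: 4 h cell settling then 2 h compound exposure, 37 °C; detection: luminescence with SteadyLite reagent, 15 min at room temperature; evaluation: percent signal gain over controls, blank-subtracted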
Mdm2 MdmX PPI: inhibitors of human Mdm2-MdmX association, primary screen, cell-based, luminescence, split luciferase, SaOS-2, uHTS | SaOS-2 split-luciferase Mdm2/MdmX complementation | 330,000 tested, 3% active | inhibition, % at 8 µM;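 active means inhibition of at least 50% at 8 µM in the primary screen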
CHOP UPR activ: activators of apoptotic CHOP UPR arm, primary screen, cell-based, CHO-CHOP luciferase reporter, luminescence, uHTS | UPR activation; percent of tunicamycin response over DMSO baseline | AID 449763, 2010 | 330,000 tested, 0.34% active | activation, % at 10 µM;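 active means at 10 µM dose, activation of 40% or more, normalized to positive control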;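 further: 100% = tunicamycin at 10 µg/mL and 0% = DMSO alone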
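Dosing – one dose, 10 µM in 0.5% DMSO · System – CHO-CHOP cells, stable luciferase reporter of PERK-eIF2a-CHOP signalling · Input – 500 cells/well · Control set – tunicamycin 10 µg/mL final as positive, DMSO-only wells as negative · Timing – 6 h compound treatment, 37 °C · Measure – % activation vs tunicamycin · Technique – luminescence read with Steady-Glo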
Beta2AR agonist: beta2AR agonists driving receptor internalization, primary screen, cell-based, FAP fluorogen, flow cytometry; Beta-2 adrenergic receptor (Homo sapiens), P07550; Am2.2-beta2AR cells; response, % (test concentration not listed); 340,000 tested, 0.43% active; AID 504454, 2011;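 active means response above a set limit, near 3 SD of response in nonfluorescent compounds, cut at about 42% in these data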
Dynein cargo inh: inhibitors of GR-EGFP nuclear translocation, primary screen, dynein cargo transport inhibitor project, imaging, high-content, 3617.4 mouse cells. AID 1381, 2008. test concentration mostly 20 µM; stimulated with dexamethasone, 1 µM; stronger effect = lower value. z-score, hits read low. 220,000 tested, 0.47% active;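 active means plate z-score of nuclear minus cytoplasmic receptor signal below a set negative limit, without overly bright fluorescence or cell loss, cut at about -3.5 in these data, passing the limit was not always enough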;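 further: z-score of nuclear minus cytoplasmic ring GR-EGFP intensity difference per well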
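Also added – dexamethasone, 1.0 µM final · Buffer or medium – tet-free, stripped-serum medium · Schedule – induction 48 h, compound 1 h, agonist 30 min · Detection – formaldehyde fixation, Hoechst nuclear stain, 10x automated fluorescence imaging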
Beta2AR ag CP1: beta2AR agonists via receptor internalization, confirmation, cell-based, FAP fluorogen, flow cytometry, single point, cherry pick 1 | shares compounds with Beta2AR agonist | Am2.2-beta2AR cells, FAP surface receptor; stronger effect = lower value | percent response (surface receptor), % at 10 µM | 1,100 tested, 25% active;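 active means surface receptor percent response at or below 58%, roughly 3 SD from nonfluorescent compounds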
FAP fluor counter: fluorescence artifact in beta-2AR agonist FAP counterscreen; shares compounds with Beta2AR agonist; Am2.2 cells, FAP fluorogen flow cytometry; stronger effect = lower value; calls only at 10 µM; 1,100 tested, under 10 active; AID 588765;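 active means percent response below a set limit in fluorescence channel 1 and below 50% in channel 8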
An asterisk follows results filed as active; i = inactive; / = no result given.

SMILES | UPR XBP1 act | Mdm2 ligase inh | Mdm2 MdmX PPI | CHOP UPR activ | Beta2AR agonist | Dynein cargo inh | Beta2AR ag CP1 | FAP fluor counter
COC(=O)C1CN(Cc2ccccc2)C(=O)C1=O (stereo unspecified) | / | / | / | / | 1 | / | / | /
Cc1ccc(C(=O)NCCNC(=O)c2ccc(C)nc2)cc1 | 2 | / | -13 | 2 | 61* | / | 115 | i
CC(Oc1cccc2cccnc12)C(=O)N/N=C/c1ccc2c(c1)OCO2 (stereo unspecified) | 1 | / | 22 | 1 | -26 | / | / | /
Cc1ccc(NC(=O)CN(C)S(=O)(=O)c2ccc(Cl)s2)c(O)c1 | 1 | / | -3 | 2 | 3 | / | / | /
Cc1ccc(C)c(-n2ccnc2SCC(=O)Nc2cccc(S(=O)(=O)NC3=NCCC3)c2)c1 | -1 | / | 3 | 2 | -6 | / | / | /
Cc1ccc(CN(C(=O)c2csnn2)C(C(=O)NC2CCCC2)c2ccccn2)cc1 (stereo unspecified) | 0 | / | 3 | 0 | -4 | / | / | /
CN(Cc1ccccc1)S(=O)(=O)c1ccc2c(c1)CCC(=O)N2 | -2 | / | 16 | 0 | -1 | / | / | /
CCn1nc(NS(=O)(=O)c2ccc(NC(C)=O)cc2)c2cc3ccccc3nc21 | -2 | / | -4 | -2 | 53* | / | 101 | i
O=C(Oc1c(CN2CCOCC2)cc(Cl)c2cccnc12)c1ccccc1Cl | 19 | -7 | 41 | 40 | 4 | 0.15 | 113 | i
O=C(NCCCN1CCN(CCCNC(=O)c2ccccc2F)CC1)c1ccccc1F | 1 | -16 | 8 | -1 | 0 | -0.49 | 113 | i
CCOC(=O)c1c(-c2ccccc2)oc2ccc(O)c(CN3CCCC3)c12 | 5 | 0 | 45 | -1 | 95* | 0.32 | 106 | i
CC(=O)NC(c1ccco1)c1cc(Cl)c2ccc(Cl)nc2c1O (stereo unspecified) | -2 | / | 15 | 2 | 0 | / | / | /
Cc1ccc(OCC(=O)Nc2ccc(-c3nc4ncccc4o3)cc2)c(C)c1 | -2 | -12 | -23 | -1 | 116* | 0.79 | 16* | i
CC(=O)Nc1ccc(S(=O)(=O)N(Cc2cccnc2)Cc2cc3ccc(C)cc3[nH]c2=O)cc1 | -4 | / | 0 | 0 | 8 | / | / | /
CC(NC(=O)COC(=O)c1ccc(Br)o1)c1ccccc1 (stereo unspecified) | 0 | / | 5 | -1 | 5 | / | / | /
CCOc1cc(NC(=O)c2ccccn2)c(OCC)cc1NC(=O)c1ccccc1 | 10 | -16 | 25 | 0 | -7 | -0.42 | / | /
COc1ccc(C2/C=C\CN(C(=O)c3ccccc3)CC(=O)N2Cc2ccc(F)cc2)cc1 (stereo unspecified) | 0 | 6 | 11 | -2 | -8 | 0.14 | 78 | i
Cc1ccc(CSCC(=O)Nc2ccc(N3CCOCC3)cc2N2CCOCC2)cc1 | -2 | / | -9 | -3 | 6 | / | / | /
Cc1ccccc1CNS(=O)(=O)c1c(C)[nH]c(C)c1C(=O)N1CCCCC1 | -4 | / | -9 | -1 | 0 | / | / | /
COc1ccccc1C(CNC(=O)c1ccc(C)c(S(=O)(=O)N2CCCCC2)c1)N1CCCC1 (stereo unspecified) | -1 | / | 2 | -1 | 1 | / | / | /
CCOC(=O)COc1cccc2c(=O)n(CC(=O)NCCc3ccccc3)ccc12 | -3 | / | 21 | 0 | 44* | -0.86 | 85 | i
COc1ccc(Br)cc1S(=O)(=O)N(CC(=O)N1CCN(C)CC1)c1ccccc1 | 1 | / | 15 | 0 | -26 | / | / | /
